Experiment [1] can be described thus: OD615 S. cerevisiae growth inhibition, permissive medium, pilot counter-assay, permissive growth control for S. cerevisiae lifespan shortening project (AID 705;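 active = growth inhibition above 25% in both replicates, a cutoff set 3 SD above the mean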). The settings on record: OD615, 24 h, at 10 µM, hits give high values. In outline:
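Material: engineered DeaD yeast; Compound: one dose 10 µM, DMSO 0.25% final; Detection: absorbance (optical density) at 615 nm; Buffer or medium: permissive raffinose/galactose medium; Timing: 24 h exposure, 30 °C.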

Experiment [2] in a line: Restrictive medium S. cerevisiae growth inhibition, OD615, pilot screen of yeast lifespan reduction project, restrictive growth control (AID 706;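 active = growth inhibition above a set limit, 3 SD over mean compound inhibition, in both replicates, cut at about 43% in these data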;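 note: modified DeaD lifespan yeast strain shifted to restrictive glucose medium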). The settings on record: OD615, 48 h, at 10 µM, hits give high values. In outline: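 Buffer or medium: restrictive glucose medium (CSMM-D); test system: modified S. cerevisiae; doses: single dose of 10 µM compound final, 0.25% DMSO; schedule: 48 h compound exposure at 30 °C; detection: absorbance (optical density) measured at 615 nm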

Experiment [3] is described as follows: viability gain of MRP-1-high H69AR cells under doxorubicin, pilot screen, MRP-1 activator project, CellTiter-Glo, duplicate (AID 807;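 active = viability increase at or above a cutoff of the median across tested compounds plus 3 SD, cut at about 8.5% in these data, passing the limit was not always enough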;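 note: compound pretreatment 18-22 h then 72 h combined with doxorubicin; 0% = doxorubicin alone and 100% = vehicle without doxorubicin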). To be noted: H69AR viability with doxorubicin, CellTiter-Glo luminescence; at 10 µM; hits give high values.
Experiment [4] can be described thus: growth suppression of beta-catenin knockout HCT116, pilot screen, human colon tumor cells (AID 823;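 active = cell viability at or below a set limit in both duplicate runs, the limit being the all-compound median minus 4 SD, cut at about 23% in these data, passing the limit was not always enough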;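 note: 0% = wells killed by 20 µM Hyamine and 100% = untreated DMSO cell wells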). The settings on record: CellTiter-Glo, 60 h, at 10 µM, hits give low values.
The nature of experiment [5]: growth suppression of PTEN-deleted HCT116, pilot screen, cell-based, HCT116 clonal line, CellTiter-Glo (AID 824).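 Note: 0% = 20 µM Hyamine control and 100% = vehicle cell control.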 The settings on record: 60 h, at 10 µM, hits give low values.
A short description of experiment [6]: inhibitors of the yeast RAM network, pilot screen, dse1pr::URA3 reporter, 5-FOA selection (AID 869;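 active = inhibition over a set limit, the all-compound mean plus 3 SD, in both replicate runs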;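 note: 0% = DMSO wells with no growth and 100% = 10 µM 1-NA-PP1 with full growth; RAM network block rescues cells from 5-FOA so hits raise OD615 growth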). To be noted: S. cerevisiae dse1pr::URA3 5-FOA growth, OD615, 2 d; at 10 µM; hits give high values; strain carries analog-sensitive mutant Cbk1 kinase.
A short description of experiment [7]: RAM signaling pathway blockade in yeast – S. cerevisiae, Pdr1DBD-CYC8 efflux-inhibited sensitized strain, primary screen (AID 1298;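 active = RAM network inhibition above 8.4% in each of two replicates, 3 SD over the compound average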;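 note: 0% = DMSO untreated cells without growth and 100% = 10 µM 1-NA-PP1 full growth; higher means more yeast growth rescued from 5-FOA killing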). The settings on record: S. cerevisiae cbk1-as DSE1-URA3 strain, 5-FOA growth OD615, 2 d; at 50 µM; hits give high values.

Each structure is given as a SMILES string. Unmarked numbers belong to inactive results. Results filed as inconclusive are left out. Active and inactive are the calls of the source.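 Rule for the calls, unless noted: active = viability at or below 27.92% in each of two runs, the all-compound median minus 4 SD; inconclusive = no clear call, values can overlap the other calls; inactive = the rest.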

Consider `CC(=O)c1ccc(Nc2cc(C)nc3nc(C)nn23)cc1`, for which the growth inhibition in experiment [1] was -0.07%; in experiment [2], -9.04%. In experiment [3], the viability increase is -3.3%. The viability in experiment [4] is 103%; in experiment [5], 100%. For the same compound, in experiment [6], the inhibition was 0.72%. For the same compound, in experiment [7], the RAM network inhibition was -1.56%.
Consider `Cc1cc(=O)[nH]c(SCc2cc(Cl)ccc2OC(F)F)n1`, for which the figures for the growth inhibition in experiment [1] and in experiment [2] were -4.67% and 15.1%, respectively. The viability increase in experiment [3] was -1.54%. The viability is 98.2% in experiment [4] and 92.1% in experiment [5]. In experiment [6], the inhibition is 1.62%. Also, the RAM network inhibition in experiment [7] is 5.32%.
With `Cc1c(C(=O)NCc2ccc3c(c2)OCO3)sc2nc(-c3ccccc3)cn12`, the growth inhibition is 5.98% in experiment [1] and -4.12% in experiment [2]. Further, the viability increase in experiment [3] is -0.35%. In addition, the viability in experiment [4] is 111%; in experiment [5] it was 103%. Besides, in experiment [6], the inhibition is 3.05%. Besides, the RAM network inhibition in experiment [7] is 6.39%.
As for `O=C(CCCCn1c(=O)[nH]c2ccccc2c1=O)NC1CCN(Cc2ccccc2)CC1`, the growth inhibition in experiment [1] is -14.6%; in experiment [2], -22.8%. Moreover, the viability increase in experiment [3] is -0.32%. In addition, the viability was 91.4% in experiment [4] and 89% in experiment [5]. Further, the inhibition in experiment [6] is 0.41%. For the same compound, in experiment [7], the RAM network inhibition was 0.63%.
As for `CCN(CC)CCCNC(=O)C1c2ccccc2C(=O)N(C)C1c1ccc(OC)cc1` (configuration not stated), the results for the growth inhibition in experiment [1] and in experiment [2] were -23% and -20.7%, respectively. In addition, in experiment [3], the viability increase was 0.37%. For the same compound, the viability is 96.5% in experiment [4] and 97.3% in experiment [5]. The inhibition in experiment [6] was 3.1%. For the same compound, the RAM network inhibition in experiment [7] was 2.54%.
In the case of `CC1C(c2ccccc2)=[N+]([O-])C2(CCCC2)N1O` (configuration not stated), the growth inhibition was -2.46% in experiment [1] and -6.78% in experiment [2]. For the same compound, in experiment [3], the viability increase is -3.01%. Besides, the viability in experiment [4] is 97%; in experiment [5], 96.6%. For the same compound, in experiment [6], the inhibition was 1.53%. Also, the RAM network inhibition in experiment [7] was 1.41%.
Take `CCOCCn1c(COc2ccccc2)nc2ccccc21`: the values for the growth inhibition in experiment [1] and in experiment [2] were -6.72% and 1.93%, respectively. Besides, in experiment [3], the viability increase is -2.53%. In addition, the viability in experiment [4] is 83.8%; in experiment [5], 81.9%. Moreover, the inhibition in experiment [6] is 1.88%. In addition, the RAM network inhibition in experiment [7] was 6.89%.
On to `CCOC(=O)c1nnn(-c2nonc2N)c1CN(C)Cc1ccccc1`, for which the values for the growth inhibition in experiment [1] and in experiment [2] were -7.27% and -11.5%, respectively. Moreover, the viability increase in experiment [3] was -4.12%. The viability in experiment [4] was 84%; in experiment [5], 88.1%. Moreover, the inhibition in experiment [6] is 2.05%. Moreover, in experiment [7], the RAM network inhibition is 4.2%.
On to `Cn1c(NC(=O)C(C)(C)Oc2ccc(Cl)cc2)cc(=O)n(C)c1=O`, for which the values for the growth inhibition in experiment [1] and in experiment [2] were -1.72% and -8.67%, respectively. In addition, in experiment [3], the viability increase is -0.77%. For the same compound, the results for the viability in experiment [4] and in experiment [5] were 94.7% and 91.3%, respectively. Besides, in experiment [6], the inhibition is 2.34%. For the same compound, the RAM network inhibition in experiment [7] is -2.22%.
With `Cc1sc2nc(SCC(=O)NCc3ccco3)[nH]c(=O)c2c1C`, the growth inhibition in experiment [1] is -4%; in experiment [2], -4.97%. Further, in experiment [3], the viability increase was -3.92%. Also, the viability in experiment [4] is 106%; in experiment [5] it was 101%. In addition, the inhibition in experiment [6] was 2.67%. Also, the RAM network inhibition in experiment [7] was 5.12%.
In the case of `CCOC(=O)C(CCOc1cccc(CC)c1)C(=O)OCC`, the growth inhibition is 4.28% in experiment [1] and -17.2% in experiment [2]. Moreover, the viability increase in experiment [3] was -2.61%. Besides, the viability in experiment [4] is 89.5%; in experiment [5], 87%. Further, the inhibition in experiment [6] was -0.12%. Further, the RAM network inhibition in experiment [7] was 2.13%.
`O=C(CSC1=NS(=O)(=O)c2ccccc21)Nc1ccccc1`: the figures for the growth inhibition in experiment [1] and in experiment [2] were 56.7% (active) and 96.9% (active), respectively. For the same compound, the viability increase in experiment [3] was -2.73%. Also, the viability in experiment [4] was 94.3%; in experiment [5], 104%. Moreover, in experiment [6], the inhibition was -0.07%. The RAM network inhibition in experiment [7] was -0.47%.
With `CCOC(=O)N1CCN(C(=O)C2CCN(Cc3nc(-c4ccccc4C)oc3C)CC2)CC1`, the growth inhibition was -13.5% in experiment [1] and -31.5% in experiment [2]. Moreover, the viability increase in experiment [3] is -1.65%. Further, the viability was 85.3% in experiment [4] and 88% in experiment [5]. For the same compound, the inhibition in experiment [6] is 0.75%. Moreover, in experiment [7], the RAM network inhibition is 1.63%.
For the compound `CS(=O)(=O)N(CC(=O)NCc1ccco1)c1ccc(Cl)c(C(F)(F)F)c1`, the figures for the growth inhibition in experiment [1] and in experiment [2] were -19% and -22.3%, respectively. Moreover, in experiment [3], the viability increase was -3.58%. Further, the viability is 92.8% in experiment [4] and 88.2% in experiment [5]. The inhibition in experiment [6] is 0.705%. Moreover, the RAM network inhibition in experiment [7] is 7.07%.
With `CC(=O)Oc1c2occc2cc2ccc(=O)oc12`, the growth inhibition was -10.4% in experiment [1] and -1.74% in experiment [2]. In experiment [3], the viability increase is -2.14%. Moreover, the figures for the viability in experiment [4] and in experiment [5] were 92.7% and 90.5%, respectively. Further, the inhibition in experiment [6] was 0.425%. In experiment [7], the RAM network inhibition is -1.95%.
For the compound `CCOC(=O)CCn1cc(F)c(=O)n(Cc2ccccc2)c1=O`, the growth inhibition in experiment [1] was 3.69%; in experiment [2], 2.14%. Further, in experiment [3], the viability increase was -0.3%. The viability in experiment [4] was 105%; in experiment [5], 96.1%. Further, the inhibition in experiment [6] is 0.42%. In addition, the RAM network inhibition in experiment [7] is 1.43%.

The record behind these values is PubChem BioAssay.
